High-throughput results deposited in PubChem by Johns Hopkins Ion Channel Center.
Compounds with a hit are over-represented: about 2.3% of the library has one in this group of screens.
TRPC6 act: mouse TRPC6 channel activators, primary screen, cell-based, HEK293, membrane potential dye. 310,000 tested, 0.13% active. HEK293-TRPC6 membrane potential dye fluorescence; stronger effect = higher value. AID 2550, 2010. B-score at 10 µM;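 active = B-score of the integrated fluorescence ratio above library mean plus 3 SD, and starting fluorescence ratio within library mean plus 5 SD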;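 also: higher score means more depolarization so channel activation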
TRPC6 inhibitor: mouse TRPC6 channel inhibitors, primary screen, cell-based, HEK293, membrane potential dye | Short transient receptor potential channel 6 (Mus musculus), Q61143 | B-score at 10 µM | AID 2553, 2010 | ACh-evoked depolarization; stronger effect = lower value | 310,000 tested, 1.1% active;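 active = B-score under library mean minus 3 SD, initial fluorescence not abnormally high, positive integrated signal ratio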;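 also: B-score derived from integrated fluorescence ratio over the kinetic read; more negative B-score means stronger inhibition of depolarization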
TRPC4 potent: positive allosteric modulators of TRPC4, primary screen, cell-based, mouse TRPC4beta, HEK293 mu-opioid, Fluo-4 calcium | Short transient receptor potential channel 4 (Mus musculus), Q9QUQ5 | DAMGO EC20, Fluo-4 Ca2+ flux; stronger effect = higher value | B-score at 10 µM | 310,000 tested, 0.42% active;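 active = B-score of calcium response area above 5 SD of library B-scores, with initial fluorescence ratio within 5 SD of library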;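 also: B-score of integrated fluorescence ratio over time as area under calcium response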
Target sequence (Q9QUQ5 whole entry, looked up): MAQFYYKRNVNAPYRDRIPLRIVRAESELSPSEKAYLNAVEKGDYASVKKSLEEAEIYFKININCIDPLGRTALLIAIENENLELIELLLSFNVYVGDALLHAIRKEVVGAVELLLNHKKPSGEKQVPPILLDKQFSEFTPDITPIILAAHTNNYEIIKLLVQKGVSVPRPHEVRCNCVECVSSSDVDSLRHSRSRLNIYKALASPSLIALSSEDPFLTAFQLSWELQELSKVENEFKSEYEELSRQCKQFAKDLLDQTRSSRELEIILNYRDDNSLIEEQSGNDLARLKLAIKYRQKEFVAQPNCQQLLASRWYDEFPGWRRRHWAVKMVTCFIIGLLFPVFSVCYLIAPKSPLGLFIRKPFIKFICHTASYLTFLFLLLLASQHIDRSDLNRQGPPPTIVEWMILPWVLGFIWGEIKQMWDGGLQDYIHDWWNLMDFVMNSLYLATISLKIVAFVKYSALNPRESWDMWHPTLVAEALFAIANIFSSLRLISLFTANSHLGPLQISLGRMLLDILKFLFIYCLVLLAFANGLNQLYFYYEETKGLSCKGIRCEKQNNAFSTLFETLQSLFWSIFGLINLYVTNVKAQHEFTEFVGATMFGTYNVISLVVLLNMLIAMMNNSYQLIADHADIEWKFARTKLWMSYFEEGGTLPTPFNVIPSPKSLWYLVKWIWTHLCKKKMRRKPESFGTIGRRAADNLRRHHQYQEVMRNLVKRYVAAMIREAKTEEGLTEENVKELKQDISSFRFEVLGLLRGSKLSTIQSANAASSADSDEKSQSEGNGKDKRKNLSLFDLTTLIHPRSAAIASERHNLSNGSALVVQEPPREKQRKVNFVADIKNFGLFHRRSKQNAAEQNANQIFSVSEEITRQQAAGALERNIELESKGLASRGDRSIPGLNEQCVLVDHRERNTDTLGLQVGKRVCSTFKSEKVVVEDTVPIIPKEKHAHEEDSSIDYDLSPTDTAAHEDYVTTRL
TRPC4 inh: inhibitors of mouse TRPC4 channel, primary screen, Fluo4 calcium, HEK293 TRPC4beta/mu-opioid cells. Short transient receptor potential channel 4 (Mus musculus), Q9QUQ5. DAMGO-evoked Fluo4 calcium flux; stronger effect = lower value. B-score at 10 µM. 300,000 tested, 0.39% active;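 active = B-score over 3 SD under the library average, no early fluorescence shift, positive overall ratio signal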
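test system = HEK293 cells with stable TRPC4beta plus mu-opioid receptor expression | detection = Fluo4 Ca2+ flux fluorescence | read-out = integrated fluorescence ratio relative to baseline, converted to per-well B score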
TRPC4 act: activators of mouse TRPC4 channel, primary screen, Fluo4 calcium, HEK293 TRPC4beta/mu-opioid cells; Fluo4 calcium fluorescence; stronger effect = higher value; Short transient receptor potential channel 4 (Mus musculus), Q9QUQ5; B-score at 10 µM; AID 2237, 2010; 310,000 tested, 0.49% active;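 active = B-score above 5 SD of library B-scores, and initial fluorescence ratio not above library mean plus 5 SD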;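 also: positive B-score marks a calcium rise read as TRPC4 activation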
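Material: TRPC4beta and mu-opioid receptor HEK293 stable cells | Incubation: 45 min room-temperature Fluo4 loading, 110 s read | Detection: Kinetic Fluo4 calcium fluorescence | Measure: Integrated baseline-normalised fluorescence ratio, converted to per-well B score | Benchmarks: Low control buffer alone, high control maximal DAMGO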
TRPC4 spec 2: second selectivity test of TRPC6 inhibitors: effect on mouse TRPC4 | shares compounds with TRPC6 inhibitor | 920 tested, 42% active | HEK293 TRPC4/MOR, membrane potential dye fluorescence; channel activated by saturating DAMGO dose | inhibition, % at 10 µM | AID 2776;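 active = compounds whose fluorescence signal differed from control wells by over 3 SD, either direction, in both duplicate plates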
TRPC4 spec: mouse TRPC4 modulation by TRPC6 hits, confirmation, selectivity assay for TRPC6 inhibitor project, cell-based, HEK293 TRPC4/mu-opioid, membrane potential dye. AID 2777, 2010. 920 tested, 61% active. activity change, negative = inhibition, % at 10 µM. membrane potential fluorescence. shares compounds with TRPC6 inhibitor;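 active = rise or fall in signal beyond 3 SD of buffer-only wells in both replicate plates, either sign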;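 also: integrated kinetic ratio of fluorescence range over baseline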
HEK293 MPD ctr 2-1: nonspecific membrane potential effects, parental HEK293, confirmation, counter-screen for TRPC6 inhibitor project, cell-based, second counter screen. parental HEK293 membrane potential dye fluorescence; maximal acetylcholine challenge after compound addition. shares compounds with TRPC6 inhibitor. 920 tested, 31% active. AID 2779, 2010. signal change vs control, % at 10 µM;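 active = membrane potential signal moving either way by over 3 SD of the maximum-effect control, in both duplicate plates, meaning non-specific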
HEK293 MPD ctr-1: membrane potential modulation in parental HEK293, confirmation, counter-screen for TRPC6 inhibitor project, cell-based; membrane potential signal change, % at 10 µM; parental HEK293 membrane potential dye fluorescence; 920 tested, 60% active; shares compounds with TRPC6 inhibitor;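 active = membrane potential signal shifting up or down by more than 3 SD of buffer-only wells, on both duplicate plates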
HEK293 MPD ctr-2: parental HEK293 membrane potential modulation, confirmation, counter-screen for TRPC6 modulator project, cell-based | shares compounds with TRPC6 inhibitor | membrane potential dye fluorescence | membrane potential signal change, % at 10 µM | 2,400 tested, 51% active;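 active = membrane potential signal moves up or down beyond 5 SD from buffer-only wells, on both duplicate plates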
HEK293 MPD ctr 2-2: second counter-screen for TRPC6 modulators: effect in parental HEK293 cells; shares compounds with TRPC6 inhibitor; membrane potential dye fluorescence; after compound, maximal acetylcholine stimulation; inhibition, % at 10 µM; 2,400 tested, 14% active;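 active = membrane potential signal drops by more than 5 SD from the mean control signal, in both duplicate plates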;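 also: plate controls were acetylcholine ECmax control wells for no effect and buffer only wells for full effect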
TRPC4 ctr mod: TRPC4 modulation by TRPC6 hit compounds, confirmation, selectivity assay for TRPC6 modulator project, cell-based, HEK293 TRPC4/mu-opioid, membrane potential dye, mouse; 2,400 tested, 69% active; AID 488927, 2010; percent change from control (negative = decrease, positive = increase), % at 10 µM; shares compounds with TRPC6 inhibitor; membrane potential fluorescence;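 active = membrane potential signal moved up or down beyond 5 SD of buffer control wells, in both duplicate plates, actives on both sides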;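 also: plate controls were assay buffer wells for no effect and DAMGO maximal-effect wells for full effect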
TRPC4 ctr inh 2: second selectivity test of TRPC6 modulators against mouse TRPC4 | HEK293 TRPC4/mu-opioid, membrane potential dye fluorescence; stimulated with maximal-effect DAMGO | AID 488928 | 2,400 tested, 55% active | shares compounds with TRPC6 inhibitor | inhibition, % at 10 µM;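 active = drop in membrane potential signal beyond 5 SD of the control wells in both duplicate plates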;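 also: TRPC4 counter screen for TRPC6 hits run under conditions tuned for TRPC6 not TRPC4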
TRPC6 block conf: mouse TRPC6 channel inhibitors, confirmation, HEK293 cells, membrane potential dye, duplicate; ACh-evoked depolarization; 3,300 tested, 43% active; shares compounds with TRPC6 inhibitor; inhibition, % at 10 µM; AID 488960, 2010;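 active = fluorescence ratio falls more than 5 SD below the full-stimulation control mean, in both duplicate runs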;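 also: integrated fluorescence ratio of peak minus minimum over baseline after agonist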
TRPC6 act conf: mouse TRPC6 channel activators, confirmation, HEK293 cells, membrane potential dye, duplicate | shares compounds with TRPC6 inhibitor | HEK293-TRPC6 membrane potential dye fluorescence, FDSS | activation, % at 10 µM | 2,800 tested, 11% active | AID 488961, 2010;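 active = ratio signal rise beyond 5 SD above unstimulated control wells' mean, seen in both duplicate runs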;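 also: plate controls were buffer EC0 wells for no effect and acetylcholine ECmax response for full effect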
Active calls of the source: *; i = inactive; . = not tested or not shown.

SMILES	TRPC6 act	TRPC6 inhibitor	TRPC4 potent	TRPC4 inh	TRPC4 act	TRPC6 block conf	TRPC6 act conf	others
CCOc1ccc(CNCCc2ccc(S(N)(=O)=O)cc2)cc1	i	i	i	i	i	.	.
CCCCOc1ccc(CN=C(N)N)cc1Cl	i	i	i	i	i	.	.
CC(OC(=O)c1ccc2c(c1)OCCO2)C(=O)c1ccccc1 (stereo unspecified)	i	i	i	i	i	.	.
Nc1nc(Nc2ccc(Cl)cc2)nc2ccccc12	i	-12*	i	i	i	84%*	i	HEK293 MPD ctr-2=-163%*;HEK293 MPD ctr 2-2=90%*;TRPC4 ctr mod=-36%*;TRPC4 ctr inh 2=88%*
O=C(CNCc1ccccc1)Nc1cccc(Cl)c1Cl	i	-6.2*	i	i	i	i	.	HEK293 MPD ctr-2=i;HEK293 MPD ctr 2-2=i;TRPC4 ctr mod=14%*;TRPC4 ctr inh 2=41%*
CCn1c(SCC(=O)NCC(=O)Nc2ccc(F)cc2)nnc1-c1ccncc1	i	i	i	i	i	.	.
Cc1ccc2c(c1)c1c(c(=O)n(-c3ccccc3C)c(=O)n1CC(=O)NCC1CCCO1)n2C (stereo unspecified)	i	i	i	i	i	.	.
O=C(OCc1csc(-c2ccccc2)n1)c1ccc(O)cc1	i	-10*	i	i	i	73%*	.	TRPC4 spec 2=i;TRPC4 spec=-9.2%*;HEK293 MPD ctr 2-1=i;HEK293 MPD ctr-1=i
O=C(NCCS(=O)(=O)N1CCCCCC1)c1ccccc1	i	i	i	i	i	.	.
